The subject of one test is HepG2. Description: Antiproliferative activity against human HepG2 cells after 48 hrs by MTT assay. The class given is functional, cell-based. Conditions: HepG2, 48 h. An outline of the steps:
(§1)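 Cells were seeded at 7×10^3 per well and grown 24 h, then exposed to compounds for 48 h. MTT was added for 6 h, followed by 10% SDS in 0.01 N HCl for 4 h at 37 °C, and absorbance was read at 570 nm. Survival is expressed relative to untreated cells. IC50 came from 6-well replicates in at least two independent experiments.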
On the technique in general: Tetrazolium assays rely on reduction of a dye to a coloured formazan, in cell work by metabolically active cells.

In a further test the test system is PC-3. Description: Antiproliferative activity against human PC3 cells after 48 hrs by MTT assay. Conditions: PC-3, 48 h. The format is functional, cell-based. An outline of the steps:
as §1

A short description of test [1]: Antiproliferative activity against mouse B16/F10 cells after 48 hrs by MTT assay. The class given is functional, cell-based. To be noted: B16-F10, 48 h. An outline of the steps: as §1
Test [2] can be described thus: Inhibition of FAM-Bak-BH3 binding to human N-terminal His6-tagged Bcl2 isoform 2 after 4 hrs by fluorescence polarization assay.

Each structure is given as a SMILES string. Values after ≈ are worked out from the molar mass of the structure shown.

The values that follow come from ChEMBL document CHEMBL2046328, “Structure-based design of rhodanine-based acylsulfonamide derivatives as antagonists of the anti-apoptotic Bcl-2 protein” (Bioorg Med Chem, 2012).

Usually IC50 stands for the concentration needed to halve the response being measured. A higher IC50 goes with lower potency. As a reminder, the Ki is a measure of affinity in units of concentration, obtained from inhibition or displacement.

On to `COc1ccccc1/C=C1\SC(N[C@H](C(=O)NS(=O)(=O)c2ccc(C)cc2)C(C)C)=NC1=O`, for which the IC50 in the test with HepG2 worked out at 20.2 µg/mL (≈ 41.4 µM); with PC-3 it was 15 µg/mL (≈ 30.8 µM); in test [1], 13.5 µg/mL (≈ 27.7 µM).

Take `COc1ccc(/C=C2\SC(N[C@H](C(=O)NS(=O)(=O)c3ccc(C)cc3)C(C)C)=NC2=O)cc1`: the half-inhibitory concentration (IC50) in the test on HepG2 turned out to be 12.8 µg/mL (≈ 26.2 µM); with PC-3 it was 20.3 µg/mL (≈ 41.6 µM); in test [1], 11.6 µg/mL (≈ 23.8 µM). In addition, affinity in test [2] was put at a Ki of 672 nM.

Regarding `Cc1ccc(S(=O)(=O)NC(=O)[C@H](Cc2ccccc2)NC2=NC(=O)/C(=C/c3ccccc3F)S2)cc1`, the IC50 in the test on HepG2 came to 18.7 µg/mL (≈ 35.8 µM); in the test on PC-3, 22.1 µg/mL (≈ 42.1 µM); in test [1], 11.9 µg/mL (≈ 22.7 µM).

`Cc1ccc(S(=O)(=O)NC(=O)[C@H](CC(C)C)NC2=NC(=O)/C(=C/c3cccc(Cl)c3)S2)cc1`: the IC50 was 16.5 µg/mL (≈ 32.6 µM) with HepG2, 16.8 µg/mL (≈ 33.1 µM) in the test on PC-3 and 13.4 µg/mL (≈ 26.4 µM) in test [1].

On to `Cc1ccc(S(=O)(=O)NC(=O)[C@H](CC(C)C)NC2=NC(=O)/C(=C/c3ccccc3F)S2)cc1`, for which the IC50 in the test on HepG2 was 16.4 µg/mL (≈ 33.6 µM); in the test on PC-3, 15.3 µg/mL (≈ 31.3 µM); in test [1], 11.3 µg/mL (≈ 23.1 µM).

For `Cc1ccc(S(=O)(=O)NC(=O)[C@@H](NC2=NC(=O)/C(=C/c3ccccc3Cl)S2)C(C)C)cc1`, the IC50 in the test on HepG2 amounted to 21.2 µg/mL (≈ 43.2 µM); with PC-3 it was 11.9 µg/mL (≈ 24.1 µM); in test [1], 8.8 µg/mL (≈ 17.9 µM). The compound further came in with a Ki in test [2] of 25 nM.

Regarding `Cc1ccc(S(=O)(=O)NC(=O)[C@H](CC(C)C)NC2=NC(=O)/C(=C/c3ccccc3Cl)S2)cc1`, the IC50 in the test with HepG2 is 13.3 µg/mL (≈ 26.4 µM); in the test on PC-3 it was 15.6 µg/mL (≈ 30.8 µM); in test [1], 8.52 µg/mL (≈ 16.8 µM).

As for `Cc1ccc(S(=O)(=O)NC(=O)[C@@H](NC2=NC(=O)/C(=C/c3ccccc3)S2)C(C)C)cc1`, the values for the IC50 (with HepG2; in the test on PC-3; in test [1]) were 18.2 µg/mL (≈ 39.8 µM), 11.9 µg/mL (≈ 26 µM) and 7.46 µg/mL (≈ 16.3 µM), respectively. Moreover, in test [2], the inhibition constant (Ki) stood at 3010 nM.

In the case of `Cc1ccc(S(=O)(=O)NC(=O)[C@H](Cc2ccccc2)NC2=NC(=O)/C(=C/c3ccc(-c4ccccc4)cc3)S2)cc1`, the values for the IC50 (with HepG2; in the test on PC-3; in test [1]) were 16.6 µg/mL (≈ 28.5 µM), 16.4 µg/mL (≈ 28.1 µM) and 12.5 µg/mL (≈ 21.6 µM), respectively. The same compound had a Ki in test [2] of 310 nM.

`Cc1cc2c(C(C)C)c(O)c(O)c(C=O)c2c(O)c1-c1c(C)cc2c(C(C)C)c(O)c(O)c(C=O)c2c1O` [GOSSYPOL]: the IC50 in the test with HepG2 came to 10.2 µg/mL (≈ 19.6 µM); with PC-3, 6.71 µg/mL (≈ 12.9 µM); in test [1], 5.56 µg/mL (≈ 10.7 µM). The compound also displayed a Ki in test [2] of 334 nM.

In the case of `Cc1ccc(S(=O)(=O)NC(=O)[C@H](Cc2ccccc2)NC2=NC(=O)/C(=C/c3ccccc3Cl)S2)cc1`, the IC50 is 21 µg/mL (≈ 38.9 µM) with HepG2, 16 µg/mL (≈ 29.6 µM) in the test with PC-3 and 12.2 µg/mL (≈ 22.6 µM) in test [1]. In addition, in test [2], the Ki was determined as 20 nM.
